In ChEMBL document CHEMBL4673340 (J Med Chem, 2020):
Activity calls are given as the source filed them. The rule behind the calls is not given here.

How the values were obtained:
[1] = Clearance in mouse liver microsomes; format: ADME, Microsome; settings: read-out: CLH
[2] = biological target: T1, Poly [ADP-ribose] polymerase 1 (Homo sapiens, UniProt P09874); assay: Inhibition of PARP-1 in human HeLa cells incubated for 18 hrs in presence of H2O2; format: cell-based
[3] = biological target: Poly [ADP-ribose] polymerase 2 (Homo sapiens, UniProt Q9UGN5); assay: Inhibition of PARP-2 (unknown origin) pre-incubated for 30 mins before addition of activated DNA and NAD by chemiluminescent assay
Chain of Poly [ADP-ribose] polymerase 2 (Q9UGN5 whole entry, the tested form may be a part): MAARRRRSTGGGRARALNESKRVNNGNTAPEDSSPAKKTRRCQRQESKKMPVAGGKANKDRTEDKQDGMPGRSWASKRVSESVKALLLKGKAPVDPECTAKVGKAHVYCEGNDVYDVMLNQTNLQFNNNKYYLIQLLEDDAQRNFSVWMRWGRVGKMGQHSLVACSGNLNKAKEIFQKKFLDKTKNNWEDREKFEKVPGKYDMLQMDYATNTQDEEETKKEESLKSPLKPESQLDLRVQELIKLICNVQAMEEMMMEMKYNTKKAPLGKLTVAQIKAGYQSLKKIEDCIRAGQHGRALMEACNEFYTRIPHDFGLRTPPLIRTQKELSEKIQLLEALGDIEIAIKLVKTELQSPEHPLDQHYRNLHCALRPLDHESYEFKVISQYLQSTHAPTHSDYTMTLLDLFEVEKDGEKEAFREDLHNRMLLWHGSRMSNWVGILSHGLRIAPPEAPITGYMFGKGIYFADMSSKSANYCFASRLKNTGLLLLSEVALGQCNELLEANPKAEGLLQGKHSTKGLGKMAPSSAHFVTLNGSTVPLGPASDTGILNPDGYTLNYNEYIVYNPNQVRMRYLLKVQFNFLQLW

[4] = biological target: T1, Poly [ADP-ribose] polymerase 1; assay: Inhibition of human PARP-1 catalytic domain (662 to 1011 residues) expressed in Escherichia coli BL21(DE3) cells pre-incubated for 30 mins before addition of activated DNA and NAD by fluorescence based assay
[5] = tested on: MDA-MB-436; assay: Antitumor activity against human MDA-MB-436 cells xenografted in BALB/c nude mouse assessed as inhibition of tumor growth at 25 to 50 mg/kg, po BID for 28 days followed by treatment was interruption and monitored for additional 2 months; format: functional, organism-based; settings: dose 25-50 mg/kg, time 28.0 day
In short: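 Female 8-week-old BALB/c nude mice receive 5 × 10⁶ cells in PBS:Matrigel 1:1 subcutaneously in the right flank. […] Tumors are then monitored 2 more months. Caliper volume V = 0.5ab² is taken twice weekly.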

[6] = Oral bioavailability in Sprague-Dawley rat at 5 mg/kg by LC-MS/MS analysis; format: ADME, organism-based; settings: in vivo
In short: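 Pharmacokinetics in Sprague-Dawley rats, three per group. iv 2 mg/kg in 38% DMA in water; po 5 mg/kg. Plasma was protein-precipitated, diluted with water and analysed by LC-MS/MS using an acetonitrile/0.1% formic acid gradient. Values are means of three rats.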

[7] = Clearance in rat at 5 mg/kg, po by LC-MS/MS analysis; format: ADME, organism-based; settings: in vivo
[8] = biological target: hERG (KCNH2) (Homo sapiens, UniProt Q12809); assay: Inhibition of human ERG activity at 20 uM by functional cellular assay
Chain of hERG (KCNH2) (Q12809 whole entry): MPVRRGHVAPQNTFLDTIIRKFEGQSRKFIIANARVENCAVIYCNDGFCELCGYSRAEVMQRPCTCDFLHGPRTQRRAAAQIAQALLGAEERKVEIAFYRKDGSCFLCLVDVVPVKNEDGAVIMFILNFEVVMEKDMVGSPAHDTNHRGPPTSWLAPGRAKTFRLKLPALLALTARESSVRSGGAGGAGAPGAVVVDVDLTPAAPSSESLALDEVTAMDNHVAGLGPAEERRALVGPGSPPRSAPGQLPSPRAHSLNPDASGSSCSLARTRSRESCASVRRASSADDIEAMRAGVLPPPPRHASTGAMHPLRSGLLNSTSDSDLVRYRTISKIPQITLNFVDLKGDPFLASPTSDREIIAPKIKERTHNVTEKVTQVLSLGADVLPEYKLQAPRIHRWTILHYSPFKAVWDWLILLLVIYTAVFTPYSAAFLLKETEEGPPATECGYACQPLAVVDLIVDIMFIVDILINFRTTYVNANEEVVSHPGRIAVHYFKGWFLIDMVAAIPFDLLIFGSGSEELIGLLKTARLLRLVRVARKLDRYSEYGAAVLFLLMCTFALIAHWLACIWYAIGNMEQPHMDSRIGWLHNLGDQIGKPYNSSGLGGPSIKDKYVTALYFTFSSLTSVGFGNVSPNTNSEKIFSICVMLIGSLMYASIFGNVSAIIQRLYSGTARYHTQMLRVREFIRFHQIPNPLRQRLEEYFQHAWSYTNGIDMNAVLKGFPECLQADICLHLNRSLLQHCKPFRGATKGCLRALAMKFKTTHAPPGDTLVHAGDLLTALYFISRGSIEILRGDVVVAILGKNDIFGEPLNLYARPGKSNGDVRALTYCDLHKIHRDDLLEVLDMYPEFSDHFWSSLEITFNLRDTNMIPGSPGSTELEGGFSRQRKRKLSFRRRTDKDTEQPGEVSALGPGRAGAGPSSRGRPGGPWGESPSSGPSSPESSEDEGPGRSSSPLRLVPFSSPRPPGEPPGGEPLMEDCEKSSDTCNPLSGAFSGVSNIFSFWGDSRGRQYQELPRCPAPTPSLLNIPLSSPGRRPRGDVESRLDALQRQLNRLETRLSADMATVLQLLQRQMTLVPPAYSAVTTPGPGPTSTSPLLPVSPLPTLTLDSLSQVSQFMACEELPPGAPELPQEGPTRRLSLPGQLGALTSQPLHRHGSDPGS

[9] = Solubility of the compound; format: physicochemical
[10] = tested on: NCI-H209; assay: Antitumor activity against human NCI-H209 cells xenografted in BALB/c nude mouse assessed as tumor relapse at 50 mg/kg, po QD for 5 consecutive days at start of study and again 14 days later and measured after 48 days; format: functional, organism-based; settings: time 19.0 day
In short: (§1)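 Female BALB/c nude mice are implanted subcutaneously with 1 × 10⁷ H209 cells in cold PBS. At ~175 mm³ they are randomized into four groups of 8. TMZ is given orally in 0.5% MC at 10 mL/kg, QD on days 1–5 and 15–19. Caliper tumor volume (0.5ab²) is measured twice weekly and reported as mean ± SEM.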

[11] = tested on: NCI-H209; assay: Antitumor activity against human NCI-H209 cells xenografted in BALB/c nude mouse assessed as PR rate at 50 mg/kg, po QD for 5 consecutive days at start of study and again 14 days later; format: functional; settings: time 19 day; in short: as §1
[12] = tested on: NCI-H209; assay: Antitumor activity against human NCI-H209 cells xenografted in BALB/c nude mouse assessed as inhibition of tumor growth at 50 mg/kg, po QD for 5 consecutive days at start of study and again 14 days later; format: functional, organism-based; settings: time 19.0 day; in short: as §1
[13] = AUC (0 to 24 hrs) in rat at 5 mg/kg, po by LC-MS/MS analysis; format: ADME, organism-based; set-up: time < 24 hr, route oral, dose 5 mg/kg; settings: in vivo

T1 sequence (P09874 whole entry): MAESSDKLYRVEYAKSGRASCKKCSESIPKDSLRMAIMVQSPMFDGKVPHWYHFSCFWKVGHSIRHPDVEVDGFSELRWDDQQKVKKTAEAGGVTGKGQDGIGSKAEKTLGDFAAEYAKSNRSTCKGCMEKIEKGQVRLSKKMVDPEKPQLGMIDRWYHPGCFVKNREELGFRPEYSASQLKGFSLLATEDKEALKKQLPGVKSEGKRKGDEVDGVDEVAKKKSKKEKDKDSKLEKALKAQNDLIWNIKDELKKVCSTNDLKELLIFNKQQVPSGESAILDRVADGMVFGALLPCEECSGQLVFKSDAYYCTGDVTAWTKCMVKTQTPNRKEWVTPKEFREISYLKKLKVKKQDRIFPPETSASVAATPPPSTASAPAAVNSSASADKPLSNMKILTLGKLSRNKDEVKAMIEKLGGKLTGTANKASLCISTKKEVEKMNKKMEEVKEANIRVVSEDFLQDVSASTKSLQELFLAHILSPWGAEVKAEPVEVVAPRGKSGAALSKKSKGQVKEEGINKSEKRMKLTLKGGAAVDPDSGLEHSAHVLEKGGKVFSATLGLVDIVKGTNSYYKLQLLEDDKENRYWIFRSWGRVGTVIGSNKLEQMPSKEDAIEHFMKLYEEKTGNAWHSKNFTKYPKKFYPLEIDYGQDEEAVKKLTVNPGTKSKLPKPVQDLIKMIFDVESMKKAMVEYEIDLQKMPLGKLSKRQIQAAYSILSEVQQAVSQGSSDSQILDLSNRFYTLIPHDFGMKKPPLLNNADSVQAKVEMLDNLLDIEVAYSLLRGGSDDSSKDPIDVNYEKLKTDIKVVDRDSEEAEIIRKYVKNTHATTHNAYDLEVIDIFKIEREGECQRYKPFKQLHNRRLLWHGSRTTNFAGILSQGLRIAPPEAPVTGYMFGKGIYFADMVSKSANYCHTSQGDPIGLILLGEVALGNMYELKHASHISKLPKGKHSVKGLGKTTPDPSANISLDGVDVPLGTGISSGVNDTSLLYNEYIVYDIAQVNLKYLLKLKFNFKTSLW

EC50 [2] | IC50 [4] | Structure (SMILES) | inhibition at 20 µM [8] | other results
11.7 nM | 6.6 nM | O=C1NN=C2CN(C(=O)[C@@H]3CCCN3)Cc3[nH]c4cc(F)cc1c4c32 |  | 
3.5 nM | 4.7 nM | O=C1NN=C2CN(C(=O)C3(O)CC3)Cc3[nH]c4cc(F)cc1c4c32 |  | 
24.1 nM | 28.1 nM | O=C1NN=C2CN(C(=O)C3(c4ccccc4)CC3)Cc3[nH]c4cc(F)cc1c4c32 |  | CL/F [7]: 71 mL/min/kg
9.3 nM | 8 nM | O=C1NN=C2CN(S(=O)(=O)C3CC3)Cc3[nH]c4cc(F)cc1c4c32 |  | 

Further lines, the compound ahead of its results:

Structure (SMILES) | EC50 [2] | IC50 [4] | inhibition at 20 µM [8] | other results
CN1CC2=NNC(=O)c3cc(F)cc4[nH]c(c2c34)C1 |  |  |  | CLint scaled [1]: 275 mL/min/kg
CC1CC2=NNC(=O)c3cc(F)cc4[nH]c(c2c34)C1 (stereo not drawn) | 2.7 nM | 4.9 nM |  | IC50 [3]: 1.3 nM
O=C(c1cc(Cc2n[nH]c(=O)c3ccccc23)ccc1F)N1CCN(C(=O)C2CC2)CC1 [OLAPARIB] |  |  |  | TGI [5]: Active; bioavailability [6]: 10%
O=C1NN=C2CN(C(=O)C3CC3)Cc3[nH]c4cccc1c4c32 |  |  | 12% | CL/F [7]: 114 mL/min/kg; CLint scaled [1]: 250 mL/min/kg
CC1(C)CC2=NNC(=O)c3cc(F)cc4[nH]c(c2c34)C1 |  |  | 32% | 
CC1(C)C(C(=O)N2CC3=NNC(=O)c4cc(F)cc5[nH]c(c3c45)C2)C1(C)C | 16.6 nM | 17.9 nM |  | 
CC1(C)CCc2[nH]c3cc(F)cc4c3c2C1=NNC4=O | 45.5 nM | 28.8 nM |  | 
CN(C)CCn1c2c3c4c(cc(F)cc41)C(=O)NN=C3CC(C)(C)C2 |  |  | 73% | solubility [9]: Soluble; IC50 [3]: 0.3 nM
CCN(CC)CCn1c2c3c4c(cccc41)C(=O)NN=C3CC(C)(C)C2 |  |  | 95% | solubility [9]: Soluble
NC1(C(=O)N2CC3=NNC(=O)c4cc(F)cc5[nH]c(c3c45)C2)CC1 | 22 nM | 9.9 nM |  | 
Cn1nnc2c(C(N)=O)ncn2c1=O [TEMOZOLOMIDE] |  |  |  | Activity [10]: inactive; Activity [11]: 13%; TGI [12]: Active
CC1(C)C(=O)C2=NNC(=O)c3cc(F)cc4[nH]c(c2c34)C1=O | 76.1 nM | 13.1 nM |  | 
CC(C)C1CC2=NNC(=O)c3cc(F)cc4[nH]c(c2c34)C1 (stereo not drawn) |  |  |  | IC50 [3]: 0.7 nM
O=C1NN=C2CCCCc3[nH]c4cc(F)cc1c4c32 |  |  |  | IC50 [3]: 0.7 nM
CC1(C)CC2=NNC(=O)c3cccc4c3c2c(n4CCO)C1 | 176 nM |  |  | 
CN(C)CCn1c2c3c4c(cccc41)C(=O)NN=C3CC(C)(C)C2 |  |  | 77% | solubility [9]: Soluble; IC50 [3]: 0.3 nM
CC(C)N1CC2=NNC(=O)c3cccc4[nH]c(c2c34)C1 |  |  | 39% | bioavailability [6]: 19%; CL/F [7]: 114 mL/min/kg; AUC(0-t) at 24 h [13]: 141 ng·h/mL; CLint scaled [1]: 174 mL/min/kg
CC12CCCN1Cc1[nH]c3cc(F)cc4c3c1C2=NNC4=O (stereo not drawn) | 54.7 nM | 73 nM |  | 
CNCCn1c2c3c4c(cccc41)C(=O)NN=C3CC(C)(C)C2 | 0.5 nM | 7 nM |  | 
CC1(C)CC2=NNC(=O)c3cccc4c3c2c(n4CCN2CCCCC2)C1 |  |  | 92% | solubility [9]: Soluble
CC1(C)CC2=NNC(=O)c3cccc4c3c2c(n4CCN2CCCC2)C1 |  |  | 97% | solubility [9]: Soluble
CC1(C(=O)N2CC3=NNC(=O)c4cc(F)cc5[nH]c(c3c45)C2)CC1 | 15.4 nM | 9.8 nM |  | 
O=C1NN=C2CC(c3ccccc3)Cc3[nH]c4cc(F)cc1c4c32 (stereo not drawn) |  |  |  | IC50 [3]: 1.8 nM
CC(C)(N)C(=O)N1CC2=NNC(=O)c3cccc4[nH]c(c2c34)C1 |  |  | 43% | 
